Hits are enriched below; roughly 0.58% of the tested compounds scored in any of these assays.
OXTR potentiate: potentiators of human oxytocin receptor; P30559; CHO-OTR cells, Fluo-8 calcium fluorescence, potentiator mode; 0% = oxytocin EC15, 100% = EC100; activation, % at 3 µM; 320,000 tested, 0.061% active; AID 2445;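 active = activation above that plate's cutoff, the mean activation of tested compounds plus 3 SD, cut at about 6.6% in these data, passing the limit was not always enough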;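 note: 100% uses oxytocin at 75 nM as the full agonist control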
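Assay system: CHO-OTR cells, human receptor / Also added: oxytocin at about EC15, sub-maximal agonist stimulus / Dosing: single dose, 3.0 µM nominal final compound concentration / Incubation: 6 min pre-incubation, 100 s read / Technique: Fluo-8 calcium dye fluorescence / Read-out: % activation vs EC15 and EC100 oxytocin / Benchmarks: EC15 oxytocin low, 75 nM oxytocin high / Replicates: singlicate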
zfTRPN1 agonist: zebrafish TRPN1 (NompC) channel agonism | HEK293 zebrafish TRPN1-YFP, Fluo-8 calcium fluorescence; 100% = response to 87 µM carbachol | activation, % at 3 µM | 220,000 tested, 0.18% active;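 active = activation above its plate's cutoff, the mean activation of test wells on that plate plus 3 SD, cut at about 19% in these data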;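 note: 0% = DMSO alone and 100% = 87 µM carbachol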
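Control set: carbachol 87 µM as high control, DMSO as low control; system: HEK293 stable line with zebrafish TRPN1-YFP; read-out: % activation versus carbachol response; detection: intracellular calcium fluorescence with Fluo-8; doses: single test compound dose, 3 µM nominal, 0.3% DMSO; schedule: dye 1 h 37 °C plus 30 min RT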
TRPML3 agonist: agonists of human TRPML3 channel; activation, % at 3 µM; AID 1448; HEK293 TRPML3-YFP, Fluo-8 calcium fluorescence; 100% = the carbachol control signal; Q8TDD5; 220,000 tested, 0.29% active;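 active = activation above its plate's cutoff, the mean activation of the plate's test wells plus 3 SD, cut at about 12% in these data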;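 note: 0% = DMSO only wells and 100% = carbachol wells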
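Material: TRPML3-YFP stable HEK293 cells | Dosing: One concentration, 3 µM nominal, 0.3% DMSO | Timing: 125 s total fluorescence read per well | Technique: Fluo-8 calcium dye fluorescence, ex 470-495, em 515-575 nm | Measure: Percent activation from peak-to-basal fluorescence ratio, scaled between DMSO and carbachol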
OXTR ag: activates the human oxytocin receptor; P30559; CHO-OTR cells, Fluo-8 calcium fluorescence; normalized: DMSO 0%, oxytocin 100%; activation, % at 3 µM; 320,000 tested, 0.32% active;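 active = activation above the mean of all tested compounds plus 3 SD, cutoff set per screening run, cut at about 20% in these data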;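 note: peak over basal fluorescence ratio from a 100 s FLIPR kinetic read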
V1aR counter: activates human V1a receptor in oxytocin agonist counter-screen; P37288; CHO-V1R cells, Fluo-8 calcium fluorescence, agonist mode; 0% DMSO, 100% 3 nM vasopressin; activation, % at 3 µM; 320,000 tested, 0.25% active;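 active = activation above the mean activation of all tested compounds plus 3 SD, per screening run, cut at about 20% in these data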;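 note: signal is peak over basal fluorescence ratio across a 100 second FLIPR read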
Target sequence (P37288 whole entry, looked up): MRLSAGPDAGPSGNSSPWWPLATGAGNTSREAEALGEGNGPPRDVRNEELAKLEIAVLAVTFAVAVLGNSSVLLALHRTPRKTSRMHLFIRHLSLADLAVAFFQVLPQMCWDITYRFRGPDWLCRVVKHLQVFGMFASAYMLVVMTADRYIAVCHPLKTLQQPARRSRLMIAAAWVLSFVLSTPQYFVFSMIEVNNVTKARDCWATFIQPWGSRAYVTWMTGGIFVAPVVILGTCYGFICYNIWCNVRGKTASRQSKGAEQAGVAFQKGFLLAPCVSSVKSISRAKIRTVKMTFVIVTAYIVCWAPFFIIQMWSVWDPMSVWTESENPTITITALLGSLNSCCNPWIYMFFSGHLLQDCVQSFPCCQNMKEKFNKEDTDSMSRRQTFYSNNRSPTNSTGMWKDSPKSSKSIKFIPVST
TRPN1 ag 2: counter-screen for TRPML3 agonists: agonists of zebrafish TRPN1 channel. shares compounds with TRPML3 agonist. HEK293 zebrafish TRPN1-YFP, Fluo-8 calcium fluorescence; scaled: carbachol wells 100%, DMSO wells 0%. activation, % at 3 µM. 310 tested, 10% active. AID 1525;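 active = mean activation over replicates above a set limit taken from the earlier TRPN1 channel primary screen, cut at about 19% in these data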;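 note: 100% = carbachol and 0% = 0.3% DMSO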
TRPML3 confirm: confirmation of human TRPML3 channel agonists | activation, % at 3 µM | HEK293 TRPML3-YFP, Fluo-8 calcium fluorescence; 100% set by carbachol, 0% by DMSO | shares compounds with TRPML3 agonist | 310 tested, 80% active;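 active = activation above a set limit derived from the earlier primary screen, cut at about 12% in these data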
OXTR agonist cf: human OXTR agonism, confirmation; CHO-OTR cells, Fluo-8 calcium fluorescence, agonist; 390 tested, 20% active; activation, % at 3 µM; AID 434963; shares compounds with OXTR ag;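 active = mean activation above about 20% derived from the earlier single-dose screen, limit read from the data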;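 note: peak over minimum fluorescence ratio per well during a 100 second FLIPR read; 0% = DMSO alone and 100% = oxytocin high control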
V1R ag counter 3x: activates V1a receptor in oxytocin agonist counter-screen; shares compounds with OXTR ag; CHO-V1R cells, Fluo-8 calcium fluorescence; activation, % at 3 µM; 390 tested, 10% active; AID 434991;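 active = mean activation over triplicate exceeds the hit threshold set in the earlier primary screen, cut at about 20% in these data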;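 note: peak over basal fluorescence ratio within a 100 second read; 0% = DMSO alone and 100% = 3 nM vasopressin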
* hit, by the source's call; · = no result shown; ! = not active in a repeat.

SMILES	OXTR potentiate	zfTRPN1 agonist	TRPML3 agonist	OXTR ag	V1aR counter	OXTR agonist cf	V1R ag counter 3x	others
COc1cccc(NS(=O)(=O)c2ccc3c(c2)CCN3C(C)=O)c1	-22	·	·	20*	14	9	9
CN(CC(=O)O/N=C(\N)c1ccccn1)S(=O)(=O)c1ccccc1	4	0	0	0	0	·	·
CN1CCN(CCCN2c3ccccc3Sc3ccc(Cl)cc32)CC1	-17	0	2	25*!	10	11	3
CCOc1cccc(C2C(C(=O)c3ccco3)=C(O)C(=O)N2c2nnc(C)s2)c1 (stereo not given)	-7	·	·	1	2	·	·
O=C1NCC(c2ccccc2)C1C(=O)N/N=C/c1ccc(Cl)s1 (stereo not given)	-3	2	15*	0	2	·	·	TRPN1 ag 2=20*;TRPML3 confirm=20*
c1ccc2c(c1)OCCOCCOCCOCCOCCOc1ccccc1OCCOCCOCCO2	-11	11	12*	21*	13	10	12	TRPN1 ag 2=25*;TRPML3 confirm=11
Cc1cccc(OCC(=O)Nc2ccncc2)c1C	-25	·	·	20*	14	10	9
COc1ccc(S(=O)(=O)N2CCCCCC2)cc1N(C)S(=O)(=O)c1ccccc1	-11	2	70*	0	4	·	·	TRPN1 ag 2=2;TRPML3 confirm=74*
Cc1ccccc1Cn1nnc(C(=O)Nc2cccc(C)c2C)c1N	-7	9	5	22*	17	22*	14
O=C(NCC1CCN(Cc2cccc(Cl)c2)CC1)Nc1ccc(Cl)cc1	-21	·	·	23*	19	5	6
O=c1cc(-c2ccccc2Cl)oc2c(NS(=O)(=O)c3cc(Cl)cc(Cl)c3O)ccc(O)c12	-18	5	0	28*	15	17	17
Cc1cccc(CCN2C(Nc3ccccc3)=NC[C@@H]2CC(C)C)c1	-19	·	·	21*	16	16	21*
O=C(O)c1cccc(NC(=O)c2cn(-c3ccccc3)nc2-c2cc3ccccc3o2)c1	-16	0	0	20*	10	7	6
COc1ccc(NS(=O)(=O)c2cccc(C(=O)NCCCN3CCOCC3)c2)cc1	-5	·	·	0	-1	·	·
Cn1c(-c2c(N)n(C3CCCC3)c3nc4ccccc4nc23)nc2ccccc21	-14	0	1	0	3	·	·
CC(C)CN1CCC(=O)N(CCO)CC1	3	·	·	0	0	·	·
CCN(CC)C(=O)C1CCN(c2ncnc3c2cnn3-c2ccc(C)cc2C)CC1	-12	0	1	-1	-1	·	·
CCC(C)(C(=O)NC1CCCC1)N(Cc1cccs1)C(=O)Cc1cccs1 (stereo not given)	-12	-1	1	-2	0	·	·
CCOc1ccc(NS(=O)(=O)c2ccc(C(=O)NCc3ccncc3)cc2)cc1	-14	·	·	7	8	·	·
CCOC(=O)c1c(CSc2ccc(CC)cc2)oc2ccc(O)c(CN(C)C)c12	-18	·	·	25*	14	1	4
OCCN1CCN(C2CCC(c3ccc(F)cc3)c3ccc(F)cc32)CC1 (stereo not given)	-14	·	·	31*	17	3	1
O=C(N1CCCCC1)N1CCN(S(=O)(=O)c2ccc(Cl)cc2)CC1	-24	-2	0	27*	2	0	0
Cc1ccc(C)n1-c1ccc(C(=O)N/N=C/c2ccncc2)cc1	-13	-2	-1	0	0	·	·
CC1=C/C(=N\OS(=O)(=O)c2ccccc2)C(C)=CC1=O	-22	13	13*	20*	11	9	11	TRPN1 ag 2=20*;TRPML3 confirm=42*
CCc1ccc(N2CC(C(=O)Nc3nc4ccc(S(C)(=O)=O)cc4s3)CC2=O)cc1 (stereo not given)	-1	·	·	0	1	·	·
SMILES	OXTR potentiate	zfTRPN1 agonist	TRPML3 agonist	OXTR ag	V1aR counter	OXTR agonist cf	V1R ag counter 3x	others
CCCN1C=CC(=CC=C(C#N)C#N)C=C1	-8	2	1	21*	14	23*	36*
CC(=O)c1c(C)[nH]c(C(=O)CN2C(=O)NC(C)(c3ccc(C)cc3)C2=O)c1C (stereo not given)	-13	17	7	20*	20	26*	17
C=CCOc1ccc(CN(C)c2ccc(S(=O)(=O)N3CCN(C)CC3)cc2[N+](=O)[O-])cc1	-11	·	·	12	12	·	·
O=c1c2ccccc2ncn1-c1ccc(Cl)cc1[N+](=O)[O-]	-17	-1	1	0	0	·	·
O=C(NCc1ccccc1)C(c1ccccc1F)N(CC1CCCO1)C(=O)c1ccccn1 (stereo not given)	-6	·	·	1	2	·	·
CCC1(c2ccc(F)cc2)NC(=O)N(CC(=O)Nc2ccc(N3CCCCC3)cc2)C1=O (stereo not given)	-18	·	·	27*	15	16	14
CCCc1ccc(Oc2c(-c3ccc(O)c(C)c3O)n[nH]c2C)cc1	-6	10	2	20*	16	22*	13
CCc1cccc(CN2CCC(CNC(=O)Nc3ccc(Cl)cc3)CC2)c1	-12	3	2	7	4	·	·
Cc1ccc(C)c(/C=C/C(=O)c2ccccc(=O)c2O)c1	-2	0	-1	1	0	·	·
O=C(Nc1nc(-c2ccc(S(=O)(=O)N3CCOCC3)cc2)cs1)c1ccccc1	-16	7	1	10	5	·	·
CC1CC(C)(C)N(C(=O)CN2C(=O)c3ccccc3C2=O)c2ccccc21 (stereo not given)	-15	4	210*	-2	-1	·	·	TRPN1 ag 2=97*;TRPML3 confirm=205*
COc1ccc(NC(=O)N2CCN(S(C)(=O)=O)CC2)cc1	-5	1	1	0	1	·	·
CN1CCN(C2Cc3ccccc3Sc3cc(C(F)(F)F)ccc32)CC1 (stereo not given)	-4	·	·	24*	10	12	2
C=CCNC(=O)COc1ccc(Br)cc1Cl	-18	0	1	-2	-1	·	·
O=C(O)CN=C(NS(=O)(=O)c1ccc(Cl)cc1)c1ccc(F)cc1	-6	1	1	0	0	·	·
COc1ccccc1CCNCc1ccc(OC)c(OCc2ccccc2)c1	-11	3	1	22*	13	12	9

Compound activity from PubChem.
